# Measured values from different studies.
# Compare with care: the assays were run in different laboratories.
# Matrix: plasma
Compound,test system,conditions,AUC(0-t)
CC(=O)N(C)[C@H]1CCN(C(=O)c2cnc3c(c2)C[C@](C)(c2ccc(F)cc2)N3)C1,male human,"oral, 15 mg, multiple doses, once daily",1.88 µM·h
CC1(C)CC[C@]2(NC(=O)C(C)(F)F)CC[C@]3(C)[C@H](C(=O)C=C4[C@@]5(C)C=C(C#N)C(=O)C(C)(C)[C@@H]5CC[C@]43C)[C@@H]2C1,human,"oral, 150 mg, single dose",1730 ng·h/mL
OC[C@H]1O[C@@H](c2cc(Cc3ccc(C4CC4)cc3)c(Cl)c3c2CCO3)[C@H](O)[C@@H](O)[C@@H]1O,human,"oral, 0.3 mg, single dose, fasted",26.5 ng·h/mL
Cc1cc(-c2nccc3c2ccn3CC(=O)Nc2ccc(-c3cnccn3)cn2)ccn1,human,"oral, 7 mg, single dose",0.498 µM·h
CC(=O)O[C@H]1C(=O)[C@@]2(C)[C@H]([C@H](OC(=O)c3ccccc3)[C@]3(O)C[C@H](OC(=O)[C@H](O)[C@@H](NC(=O)c4ccccc4)c4ccccc4)C(C)=C1C3(C)C)[C@]1(OC(C)=O)CO[C@@H]1C[C@@H]2O,human,"intravenous, 60 mg/m²",2.1 µM·h
CC(C)n1c(C2CCNCC2)nc2c([N+](=O)[O-])c(Br)c(Br)cc21,human,"oral, 50 mg, patients",451 ng·h/mL
C[C@@H](Oc1ccc(S(C)(=O)=O)cc1C(=O)N1C[C@@H]2C[C@]2(c2cc(C(F)(F)F)on2)C1)C(F)(F)F,human,"oral, 10 mg, single dose, fasted",1.61 µM·h
COc1ccc(-c2c(Nc3ccccn3)[nH]c3c(C4=CCCCC4)c(-c4ccccc4)nn3c2=O)cc1,human,"oral, 50 mg once daily, multiple doses, steady state, patients",33400 ng·h/mL
COc1ccc2c(c1)CN(C(=O)CCN1CCC(Cc3ccccc3)CC1)CC[S@@+]2[O-],male human,"intravenous, 0.4 mg/kg, healthy volunteers",2410 ng·h/mL
